Reference: ChEMBL document CHEMBL1131073, “Structure-activity study of the nociceptin(1-13)-NH2 N-terminal tetrapeptide and discovery of a nociceptin receptor antagonist” (J Med Chem, 1998)
The source made the active and inactive calls. No cut-off for these calls is given here. Numbered stars: 1 amine (or outer) side, 2 acyl side, 3 side chain; on linkers, the order of the positions; unused ones are H or OH. Square brackets hold non-standard residues; d marks the D form. Peptide text beside a SMILES is read from it. X1 = N[C@@H](Cc1ccccc1)CN(CC(=O)[*:2])[*:1]; Ava = NCCCCC(=O)O; GABA = NCCCC(=O)O; βAla = NCCC(=O)O

How the values were obtained:
Type in all cases: functional
Mus musculus [1] = species: Mus musculus; test: The maximal effect induced by an agonist expressed as percent inhibition of electrically induced twitches.
In short: (§1)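 Vas deferens from Swiss male mice (25–30 g), prepared per Hughes, in Mg2+-free Krebs (95% O2/5% CO2, pH 7.4) at 33 °C, 0.3 g resting tension. Field stimulation via platinum ring electrodes: supramaximal 1-ms pulses, 0.1 Hz. Isotonic twitch recording. After ~2 h equilibration, cumulative concentration–response curves in 0.5 log steps. Mean ± SEM of at least four experiments; pEC50 with 95% confidence limits.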

Mus musculus [2] = species: Mus musculus; test: Antagonist effect in the electrically stimulated mouse vas deferens;I = Inactive at 10 uM
Mus musculus [3] = species: Mus musculus; test: The maximal effect induced by an agonist expressed as percent inhibition of electrically induced twitches;I = Inactive at 10 uM; in short: as §1
Mus musculus [4] = species: Mus musculus; test: Agonist effect in the electrically stimulated mouse vas deferens.;I = Inactive at 10 uM; in short: as §1
Mus musculus [5] = species: Mus musculus; test: The maximal effect induced by an agonist expressed as percent inhibition of electrically induced twitches; in short: as §1
Mus musculus [6] = species: Mus musculus; test: Agonist effect in the electrically stimulated mouse vas deferens. (CL95%); in short: as §1
Mus musculus [7] = species: Mus musculus; test: Antagonist effect in the electrically stimulated mouse vas deferens; Inactive at 10 uM
Mus musculus [8] = species: Mus musculus; test: Agonist effect in the electrically stimulated mouse vas deferens. (CL95%); Inactive at 10 uM; in short: as §1
Mus musculus [9] = species: Mus musculus; test: The maximal effect induced by an agonist expressed as percent inhibition of electrically induced twitches; Inactive at 10 uM; in short: as §1
Mus musculus [10] = species: Mus musculus; test: Antagonist effect in the electrically stimulated mouse vas deferens; settings: read-out: pA2 (converted)

Molecule	Log EC50 (Mus musculus [8])	pA2 (Mus musculus [7])	Emax (Mus musculus [9])	other results
C[C@H](NC(=O)CNC(=O)[C@@H](NC(=O)[C@H](Cc1ccccc1)NC(=O)CNC(=O)CNC(=O)[C@@H](N)Cc1ccccc1)[C@@H](C)O)C(=O)N[C@@H](CCCNC(=N)N)C(=O)N[C@@H](CCCCN)C(=O)N[C@@H](CO)C(=O)N[C@@H](C)C(=O)N[C@@H](CCCNC(=N)N)C(=O)N[C@@H](CCCCN)C(N)=O				Emax (Mus musculus [1]): -84
C[C@H](NC(=O)CNC(=O)[C@@H](NC(=O)[C@H](Cc1ccccc1)NC(=O)CNC(=O)[C@@H](Cc1ccccc1)NC(=O)[C@@H](N)Cc1ccccc1)[C@@H](C)O)C(=O)N[C@@H](CCCN=C(N)N)C(=O)N[C@@H](CCCCN)C(=O)N[C@@H](CO)C(=O)N[C@@H](C)C(=O)N[C@@H](CCCN=C(N)N)C(=O)N[C@@H](CCCCN)C(N)=O				pA2 (Mus musculus [2]): inactive; Emax (Mus musculus [3]): inactive; Log EC50 (Mus musculus [4]): inactive
C[C@H](NC(=O)CNC(=O)[C@@H](NC(=O)[C@H](Cc1ccccc1)NC(=O)CNC(=O)[C@H](Cc1ccccc1)NC(=O)[C@@H](N)Cc1ccccc1)[C@@H](C)O)C(=O)N[C@@H](CCCN=C(N)N)C(=O)N[C@@H](CCCCN)C(=O)N[C@@H](CO)C(=O)N[C@@H](C)C(=O)N[C@@H](CCCN=C(N)N)C(=O)N[C@@H](CCCCN)C(N)=O				pA2 (Mus musculus [2]): inactive; Emax (Mus musculus [3]): inactive; Log EC50 (Mus musculus [4]): inactive
C[C@H](NC(=O)CNC(=O)[C@@H](NC(=O)[C@H](Cc1ccccc1)NC(=O)[C@@H](Cc1ccccc1)NC(=O)CNC(=O)[C@@H](N)Cc1ccccc1)[C@@H](C)O)C(=O)N[C@@H](CCCN=C(N)N)C(=O)N[C@@H](CCCCN)C(=O)N[C@@H](CO)C(=O)N[C@@H](C)C(=O)N[C@@H](CCCN=C(N)N)C(=O)N[C@@H](CCCCN)C(N)=O (H-FG[dF]FTGARKSARK-NH2)		inactive		Emax (Mus musculus [5]): -75; EC50 (Mus musculus [6]): 2.09 µM
C[C@H](NC(=O)CNC(=O)[C@@H](NC(=O)[C@H](Cc1ccccc1)NC(=O)CCCNC(=O)[C@@H](N)Cc1ccccc1)[C@@H](C)O)C(=O)N[C@@H](CCCN=C(N)N)C(=O)N[C@@H](CCCCN)C(=O)N[C@@H](CO)C(=O)N[C@@H](C)C(=O)N[C@@H](CCCN=C(N)N)C(=O)N[C@@H](CCCCN)C(N)=O (H-F[GABA]FTGARKSARK-NH2)	inactive	inactive	inactive	
C[C@H](NC(=O)CNC(=O)[C@@H](NC(=O)[C@H](Cc1ccccc1)NC(=O)CNC(=O)CNC[C@@H](N)Cc1ccccc1)[C@@H](C)O)C(=O)N[C@@H](CCCN=C(N)N)C(=O)N[C@@H](CCCCN)C(=O)N[C@@H](CO)C(=O)N[C@@H](C)C(=O)N[C@@H](CCCN=C(N)N)C(=O)N[C@@H](CCCCN)C(N)=O (H-[X1]GFTGARKSARK-NH2)	inactive		inactive	Kb (Mus musculus [10]): 0.178 µM
CC(NC(=O)CNC(=O)[C@@H](NC(=O)[C@H](Cc1ccccc1)NC(=O)CNC(=O)C(C)NC(=O)[C@@H](N)Cc1ccccc1)[C@@H](C)O)C(=O)N[C@@H](CCCN=C(N)N)C(=O)N[C@@H](CCCCN)C(=O)N[C@@H](CO)C(=O)NC(C)C(=O)N[C@@H](CCCN=C(N)N)C(=O)N[C@@H](CCCCN)C(N)=O (stereo in doubt)				EC50 (Mus musculus [6]): 1 µM; Emax (Mus musculus [1]): -81
C[C@H](NC(=O)CNC(=O)[C@@H](NC(=O)C(Cc1ccccc1)NC(=O)CNC(=O)CNC[C@H](N)Cc1ccccc1)[C@@H](C)O)C(=O)N[C@@H](CCCN=C(N)N)C(=O)N[C@@H](CCCCN)C(=O)N[C@@H](CO)C(=O)N[C@@H](C)C(=O)N[C@@H](CCCN=C(N)N)C(=O)N[C@@H](CCCCN)C(N)=O (stereo in doubt)	inactive	inactive	inactive	
CC(C)C[C@H](NC(=O)[C@H](CCCCN)NC(=O)[C@H](CCCNC(=N)N)NC(=O)[C@H](C)NC(=O)[C@H](CO)NC(=O)[C@H](CCCCN)NC(=O)[C@H](CCCNC(=N)N)NC(=O)[C@H](C)NC(=O)CNC(=O)[C@@H](NC(=O)[C@H](Cc1ccccc1)NC(=O)CNC(=O)CNC(=O)[C@@H](N)Cc1ccccc1)[C@@H](C)O)C(=O)N[C@@H](C)C(=O)N[C@@H](CC(N)=O)C(=O)N[C@@H](CCC(N)=O)C(=O)O [NOCICEPTIN]				Emax (Mus musculus [1]): -83
H-FGGGFTGARKSARK-NH2		inactive		EC50 (Mus musculus [6]): 3.24 µM; Emax (Mus musculus [1]): -73

Continued, in another order:

Log EC50 (Mus musculus [8])	Molecule	pA2 (Mus musculus [7])	Emax (Mus musculus [9])	other results
inactive	C[C@H](NC(=O)CNC(=O)[C@@H](NC(=O)[C@H](Cc1ccccc1)NC(=O)CCCCNC(=O)[C@@H](N)Cc1ccccc1)[C@@H](C)O)C(=O)N[C@@H](CCCN=C(N)N)C(=O)N[C@@H](CCCCN)C(=O)N[C@@H](CO)C(=O)N[C@@H](C)C(=O)N[C@@H](CCCN=C(N)N)C(=O)N[C@@H](CCCCN)C(N)=O (H-F[Ava]FTGARKSARK-NH2)	inactive	inactive	
inactive	C[C@H](NC(=O)CNC(=O)[C@@H](NC(=O)[C@H](Cc1ccccc1)NC(=O)CCNC(=O)[C@@H](N)Cc1ccccc1)[C@@H](C)O)C(=O)N[C@@H](CCCN=C(N)N)C(=O)N[C@@H](CCCCN)C(=O)N[C@@H](CO)C(=O)N[C@@H](C)C(=O)N[C@@H](CCCN=C(N)N)C(=O)N[C@@H](CCCCN)C(N)=O (H-F[βAla]FTGARKSARK-NH2)	inactive	inactive	
inactive	H-FFTGARKSARK-NH2	inactive	inactive	
inactive	H-FGFFTGARKSARK-NH2	inactive	inactive	
inactive	H-FPFTGARKSARK-NH2	inactive	inactive	
